Source: PubChem BioAssay
The list is not random: actives were taken first. Their share in the collection is about 4.9%.
STAT1 blocker = STAT1 signaling inhibition; NIH 3T3 STAT1-luciferase reporter, IFN-gamma, luminescence; inhibition, % at 5.5 µM; actives 0.35% (n = 200,000); AID 920;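 active = inhibition above a set limit, the mean inhibition across all tested compounds plus 3 SD, cut at about 34% in these data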;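 note: 0% = IFN-gamma with DMSO and 100% = IFN-gamma with 300 µM nifuroxazide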
NF-kB neuron act = compounds increasing NF-kB expression in human neuronal cells | NF-kB reporter expression; stronger effect = higher value | fold change at 12.5 µM | actives 1.6% (n = 190,000); in the data active = fold change above about 3.3
STAT3 inh = reduces IL-6 driven STAT3 reporter signal; inhibition, % at 5.5 µM; actives 0.89% (n = 190,000); U3A cells, IL-6 STAT3-luciferase reporter, luminescence; host cell line lacks STAT1;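 active = inhibition above the mean inhibition across all screened compounds plus 3 SD, cut at about 44% in these data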;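 note: 0% = DMSO only wells and 100% = 100 µM nifuroxazide control wells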
APP 5'UTR act = activates APP 5'UTR luciferase reporter; SH-SY5Y APP 5'UTR luciferase reporter, luminescence; zero percent = DMSO vehicle wells; actives 1% (n = 190,000); AID 1276; activation, % at 2 µM;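 active = activation above a set limit, based on mean plus 3 SD of controls, cut at about 140% in these data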
STAT3 activator = STAT3 signaling activation; U3A cells, IL-6 STAT3-luciferase reporter, luminescence; 100% = signal with IL-6 EC80 alone; activation (% of control), % at 5.6 µM; actives 0.91% (n = 190,000); AID 871;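 active = activation above the screen-wide mean of compound activation plus 3 SD, cut at about 130% in these data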;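 note: 0% = background luminescence of wells with medium and substrate only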
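Test system: human U3A cells carrying STAT3-luciferase construct; control set: IL-6-only wells as 100% reference; timing: compound pre-incubation 1 h before IL-6, then 6 h stimulation at 37 °C; also added: IL-6 stimulus at 33 ng/mL final; evaluation: % activation versus median of IL-6-stimulated wells; detection: reporter luminescence signal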
STAT1 activator = increases IFN-gamma driven STAT1 reporter signal | NIH 3T3 STAT1-luciferase reporter, luminescence; 100% = IFN-gamma alone, no compound | activation (% of control), % at 5.5 µM | actives 2.6% (n = 200,000);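 active = activation above the screen-wide mean activation plus 3 SD, cut at about 130% in these data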;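 note: raw ratio to IFN-gamma control signal so 100% means no change and 0% no light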
* hit, by the source's call; . = no result shown.

SMILES | STAT1 blocker | NF-kB neuron act | STAT3 inh | APP 5'UTR act | STAT3 activator | STAT1 activator
O=C1C(Cc2c[nH]c3ccccc23)NC(=S)N1Cc1ccccc1 (stereo not given) | -3 | 0.91 | -13 | -12 | 112 | 102
O=C(NCc1ccc(Cl)cc1)c1cc([N+](=O)[O-])ccc1Cl | 2 | 1.2 | 2 | -10 | 101 | 96
COCCn1c(SCC(=O)c2c[nH]c3ccccc23)nnc1-c1ccncc1 | 4 | 0.97 | -42 | 2 | 136* | 97
COC(=O)NNC(=S)NCc1ccccc1 | 2 | 1 | 3 | 4 | 100 | 98
COc1ccc(CSc2ncnc3sccc23)cc1F | -16 | . | 13 | 6 | 93 | 113
O=C(Nc1cccc([N+](=O)[O-])c1)c1ccncc1 | -8 | 0.94 | -3 | 15 | 105 | 107
O=C(CN1CCC(NC(=O)c2ccccc2Cl)CC1)NCc1ccco1 | -8 | 1.1 | -2 | 16 | 105 | 106
O=C1OCCC1Sc1nc2ccccc2s1 (stereo not given) | -5 | 1.3 | -2 | -8 | 104 | 106
CN(c1ccc(C(=O)NCCSC(C)(C)C)cc1)S(=O)(=O)c1ccccc1 | 0 | 1.1 | 2 | 19 | 103 | 99
Cc1cc(C)c2nc3nc(C)c(C)cc3c(N)c2c1 | -46 | 0.84 | -19 | -4 | 122 | 143*
O=C(Cc1cccs1)N/N=C/C(Br)=C/c1ccccc1 | -53 | 1.4 | -4 | 74 | 107 | 148*
COc1ccccc1/C=C/C(=O)OCC(=O)Nc1cc(C(F)(F)F)ccc1N1CCOCC1 | 7 | 0.92 | -7 | -61 | 101 | 93
COc1ccc(-n2c(CN3CCN(c4ccccn4)CC3)nc3ccc([N+](=O)[O-])cc3c2=O)c(OC)c1 | 2 | 2.4 | 2 | -15 | 104 | 97
O=S(=O)(Cc1cc(-c2ccccc2Cl)no1)c1ccccc1 | -39 | 0.98 | 1 | 68 | 103 | 132*
CNc1cc(CSc2ccc(Cl)cc2)nc(C)n1 | -38 | 2.4 | 0 | 87 | 106 | 135*
Cc1nc2ccc(NC(=O)c3cccnc3)cc2s1 | -11 | 1.1 | 12 | 13 | 96 | 109
COc1ccc(/C=N/N(C(C)=O)c2nc(-c3ccc(C)cc3)cs2)cc1 | -2 | 1.2 | 17 | -2 | 88 | 102
COc1ccccc1-c1nn2c(C3COc4ccccc4O3)nnc2s1 (stereo not given) | -2 | 1.1 | -36 | -2 | 133* | 102
O=C(Nc1ccccc1)c1ccc(OC(=O)c2cc3ccccc3o2)cc1 | -4 | 1.8 | -4 | 6 | 109 | 104
c1ccc(-c2n[nH]c(-c3ccccn3)n2)nc1 | -48 | 2 | 0 | 46 | 103 | 144*
Cc1ccc(NC(=O)c2ccccc2O)cc1 | -4 | 6* | 18 | 131 | 88 | 105
COc1cccc2cc(C(=O)c3ccc([N+](=O)[O-])cc3)oc12 | -41 | 2 | 16 | 50 | 90 | 135*
CCc1nnc(NC(=O)C2COc3ccccc3O2)s1 (stereo not given) | -15 | 2.2 | -4 | 50 | 104 | 114
O=S(=O)(c1ccc(N2CCCCCC2)nc1)N1CCCC1 | -3 | 1.4 | 1 | 23 | 106 | 102
Cc1ccc(-c2cc(=O)c3ccccc3[nH]2)cc1 | -2 | 1.7 | 5 | 14 | 94 | 102
SMILES | STAT1 blocker | NF-kB neuron act | STAT3 inh | APP 5'UTR act | STAT3 activator | STAT1 activator
Cc1cc(=O)n2nc(-c3ccc(C(F)(F)F)cc3)sc2n1 | -32 | 1.4 | 12 | -2 | 94 | 129*
Cc1ccc(N=Nc2c(N)nn3c(N)c(C#N)c(C)nc23)cc1 | -34 | 0.94 | 33 | -7 | 74 | 129*
O=c1c(-c2ccc3c(c2)OCCO3)coc2cc(OC3OC(CO)C(O)C(O)C3O)ccc12 (stereo not given) | . | . | . | 159* | . | .
CCOc1ncccc1C(=O)NCc1ccc(C)cc1 | -14 | 1.2 | -17 | 13 | 113 | 113
Nc1ccc2oc(C3CCCCC3)nc2c1 | -34 | 1.6 | -1 | 38 | 106 | 132*
CSc1nc(O)c(C2OC(=O)c3ccccc32)c(=O)[nH]1 (stereo not given) | 4 | 1.3 | 9 | -2 | 96 | 96
COc1ccccc1-c1cc(-c2cc(Cl)ccc2O)n[nH]1 | 0 | 1.3 | -15 | 24 | 117 | 100
